What was measured:
[1] = Drug excretion in human urine treated with [14C][…] at […], po measured during 0 to 168 hrs; assay type: ADME, organism-based; conditions: in vivo
[2] = Drug excretion in human bile treated with [14C][…] at […], po measured during 3 to 8 hrs; assay type: ADME, organism-based; conditions: in vivo
[3] = Chemical stability of compound assessed as aglycon formation rate in 50 mM phosphate buffer at pH 7.4 by HPLC analysis; assay type: physicochemical
Outline: (§1)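 Synthetic 1-O-β-acyl glucuronide at 50 μg/mL, incubated at 37°C and pH 7.4. […] used 50 mM sodium phosphate buffer; […] used human plasma buffered with 50 mM phosphate. Samples were taken at 0.25–48 h (3 tubes per time point), frozen at -80 °C and run on HPLC system III. Aglycon formation rate is the mean of rates within the linear range (<3 hr).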

[4] = system: Plasma; test: Stability in human plasma assessed as aglycon formation rate by HPLC analysis in presence of 50 mM phosphate; assay type: ADME, cell-free; outline: as §1
[5] = system: Liver microsome; test: Drug metabolism in human liver microsomes assessed as glucuronide oxidation rate per mg of protein in presence of NADPH; assay type: ADME
Outline: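 Acyl glucuronide (20 μM) was incubated for 15 min with human liver microsomes (2 mg/mL protein) in 50 mM sodium phosphate, with and without 1 mM NADPH. Products were separated on HPLC system II, quantified by UV at 278 nm and identified by LC/MS.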

[6] = system: Homo sapiens; test: Drug level in human plasma assessed as compound formation treated with [14C]peliglitazar at 10 mg, po administered as single dose measured after 1 to 24 hrs by HPLC analysis; assay type: ADME, organism-based; conditions: in vivo
Outline: (§2)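 Healthy males aged 18–45 (four subjects) fasted at least 8 h, then took a single oral PEG-400 solution (~100 μCi) of [14C]muraglitazar 20 mg or [14C]peliglitazar 10 mg. K2EDTA plasma was taken at 1, 4, 12 and 24 h, acidified to 5% acetic acid and stored at -20 °C. Plasma was pooled across subjects, extracted three times with methanol/acetonitrile (1:3), and fractions from HPLC system II were radiocounted. Concentration came from relative radioactivity distribution, total radioactivity and specific activity.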

[7] = system: Homo sapiens; test: Drug metabolism in human plasma assessed as peliglitazar-1-O-beta-acyl glucuronide formation at 10 mg, po administered as single dose measured after 1 to 24 hrs by HPLC analysis; assay type: ADME, organism-based; conditions: in vivo
Outline: (§3)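 Healthy male volunteers received a single oral [14C] dose (approximately 100 μCi) in PEG-400 after fasting. K2EDTA blood drawn at 1, 4, 12 and 24 h. Plasma acidified to 5% acetic acid, stored at -20°C, pooled across subjects and extracted three times with methanol/acetonitrile (1:3). Radio-HPLC used fraction collection and counting; protein pellets were counted after NaOH digestion.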

[8] = system: Homo sapiens; test: Drug metabolism in human plasma assessed as acyl isomer formation at 10 mg, po administered as single dose by HPLC analysis; assay type: ADME, organism-based; conditions: in vivo; outline: as §3
[9] = system: Liver microsome; test: Drug metabolism in human liver microsomes assessed as glucuronidation rate per mg of protein at 10 uM after 15 mins by LC-MS/HPLC analysis in presence of 2 mM UDPGA; assay type: ADME; conditions: 0.25 h
Outline: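 Human liver microsomes (1 mg/mL protein) with substrate 10 μM final, UDPGA 2 mM, MgCl2 10 mM, Tris 100 mM pH 7.4. Started with substrate at 37°C, stopped after 15 min with one volume acetonitrile, centrifuged. Supernatant analysed by LC/MS; fraction from the 278 nm UV trace as metabolite/(metabolite + parent).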

[10] = system: Hepatocyte; test: Drug metabolism in human hepatocytes assessed as glucuronidation rate per 10^6 cells at 5 uM after 1 hr by LC-MS/HPLC analysis in Krebs-Henseleit buffer
[11] = system: Homo sapiens; test: Drug metabolism in human plasma assessed as muraglitazar-1-O-beta-acyl glucuronide formation at 20 mg, po administered as single dose after 1 hr by HPLC analysis; assay type: ADME, organism-based; conditions: in vivo; outline: as §3
[12] = system: Homo sapiens; test: Drug metabolism in human plasma assessed as muraglitazar-1-O-beta-acyl glucuronide formation at 20 mg, po administered as single dose measured after 4 to 24 hrs by HPLC analysis; assay type: ADME, organism-based; conditions: in vivo; outline: as §3
[13] = system: Homo sapiens; test: Drug metabolism in human plasma assessed as acyl isomer formation at 20 mg, po administered as single dose by HPLC analysis; assay type: ADME, organism-based; conditions: in vivo; outline: as §3
[14] = Drug excretion in human urine treated with [14C]muraglitazar at 20 mg, po measured during 0 to 168 hrs; assay type: ADME, organism-based; conditions: in vivo
[15] = Drug excretion in human bile treated with [14C]muraglitazar at 20 mg, po measured during 3 to 8 hrs; assay type: ADME, organism-based; conditions: in vivo
[16] = system: Homo sapiens; test: Drug level in human plasma assessed as compound formation treated with [14C]muraglitazar at 20 mg, po administered as single dose measured after 1 hr by HPLC analysis; assay type: ADME, organism-based; conditions: in vivo; outline: as §2
[17] = Drug excretion in human urine at 20 mg, po measured during 0 to 168 hrs; assay type: ADME, organism-based; conditions: read-out: Drug excretion
[18] = Drug excretion in human bile at 20 mg, po measured during 3 to 8 hrs; assay type: ADME, organism-based; conditions: read-out: Drug excretion

With `COc1ccc(OC(=O)N(CC(=O)O[C@@H]2O[C@H](C(=O)O)[C@@H](O)[C@H](O)[C@H]2O)[C@@H](C)c2ccc(OCCc3nc(-c4ccccc4)oc3C)cc2)cc1` the Drug excretion [1] was 0.24%, the Drug excretion [2] was 16% and the Drug metabolism [3] was 0.5 ug/ml.hr. For the same compound, the Drug metabolism [4] was 5.9 ug/ml.hr, the Drug metabolism [5] was 24 pmol/min and the Drug metabolism [6] was “metabolite_detected”.
For `COc1ccc(OC(=O)N(CC(=O)O)[14C@@H](C)c2ccc(O[14CH2]Cc3nc(-c4ccccc4)oc3C)cc2)cc1`, the Drug metabolism [7] was “metabolite_detected”, the Drug metabolism [8] was “metabolite_not_detected” and the Drug metabolism [9] was 32 pmol/min. For the same compound, the Drug metabolism [10] was 49 pmol/min.
For `COc1ccc(OC(=O)N(CC(=O)O)C[14c]2[14cH][14cH][14c](OCCc3nc(-c4ccccc4)oc3C)[14cH][14cH]2)cc1`, the Drug metabolism [11] was “metabolite_detected”, the Drug metabolism [12] was “metabolite_not_detected” and the Drug metabolism [13] was “metabolite_not_detected”. It also gave a Drug metabolism [9] of 33 pmol/min and a Drug metabolism [10] of 60 pmol/min.
`COc1ccc(OC(=O)N(CC(=O)O[C@@H]2O[C@H](C(=O)O)[C@@H](O)[C@H](O)[C@H]2O)Cc2ccc(OCCc3nc(-c4ccccc4)oc3C)cc2)cc1` showed a Drug excretion [14] of 0.81%, a Drug excretion [15] of 15% and a Drug metabolism [3] of 3.5 ug/ml.hr. The Drug metabolism [4] was 16.7 ug/ml.hr, the Drug metabolism [5] was 22 pmol/min and the Drug metabolism [16] was “metabolite_detected”.
Compound `COc1ccc(OC(=O)N(CC(=O)O)Cc2ccc(OCCc3nc(-c4ccccc4)oc3C)cc2)cc1` [MURAGLITAZAR] has a dose excreted [17] of 2.13% and a dose excreted [18] of 39.9%.
`COc1ccc(OC(=O)N(CC(=O)O)[C@@H](C)c2ccc(OCCc3nc(-c4ccccc4)oc3C)cc2)cc1` [PELIGLITAZAR] showed a dose excreted [17] of 1.24% and a dose excreted [18] of 24.4%.
